Measurements: ChEMBL document CHEMBL1122296, “Plasmin-activated prodrugs for cancer chemotherapy. 2. Synthesis and biological activity of peptidyl derivatives of doxorubicin” (1983)

Columns and labels:
Format in all cases: functional
Gallus gallus [1] = organism: Gallus gallus; assay: Inhibitory activity against the [3H]thymidine incorporation into DNA of Rous Sarcoma virus transformed chicken embryo fibroblasts at 24 hr of treatment; settings: read-out: ED50 (the source's name)
Gallus gallus [2] = organism: Gallus gallus; assay: Inhibitory activity against the [3H]thymidine incorporation into DNA of Rous Sarcoma virus transformed chicken embryo fibroblasts at 5 hr of treatment; settings: read-out: ED50 (the source's name)
Gallus gallus [3] = organism: Gallus gallus; assay: Inhibitory activity against the [3H]thymidine incorporation into DNA of normal chicken embryo fibroblasts at 24 hr of treatment; settings: read-out: ED50 (the source's name)
Gallus gallus [4] = organism: Gallus gallus; assay: Inhibitory activity against the [3H]-thymidine incorporation into DNA of normal chicken embryo fibroblasts at 5 hr of treatment; settings: read-out: ED50 (the source's name)
Mus musculus [5] = assay: Median survival of treated/ control animals (%T/C) was determined by in vivo antitumor activity against the B16 melanoma cell line at a dose of 12 mg/kg administered intraperitoneally on day 5; settings: route intraperitoneal
Outline: (§1)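 Murine B16 melanoma implanted intraperitoneally in mice. Drug given intraperitoneally on days 5, 9 and 13 after implantation, with dose expressed as doxorubicin equivalents. Read-out is %T/C, the median survival of treated animals over that of untreated controls.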

Mus musculus [6] = assay: Median survival of treated/ control animals (%T/C) was determined by in vivo antitumor activity against the B16 melanoma cell line at a dose of 6 mg/kg administered intraperitoneally on day 5; settings: route intraperitoneal; outline: as §1
Mus musculus [7] = assay: Median survival of treated/ control animals (%T/C) was determined by in vivo antitumor activity against the B16 melanoma cell line at a dose of 9 mg/kg administered intraperitoneally on day 5; settings: route intraperitoneal; outline: as §1
Mus musculus [8] = assay: Median survival of treated/ control animals (%T/C) was determined by in vivo antitumor activity against the B16 melanoma cell line at a dose of 3 mg/kg administered intraperitoneally on day 5; settings: route intraperitoneal; outline: as §1
Mus musculus [9] = assay: Median survival of treated/ control animals (%T/C) was determined by in vivo antitumor activity against the B16 melanoma cell line at a dose of 1 mg/kg administered intraperitoneally on day 5; settings: route intraperitoneal; outline: as §1
[10] = Degree of improvement in the selective cytotoxicity of the prodrug (drug 10) to that of the parent drug (drug 1) at 24 hr of treatment; Value is measured as 6.8 times
[11] = Degree of improvement in the selective cytotoxicity of the prodrug (drug 10) to that of the parent drug (drug 1) at 5 hr of treatment; Value is measured as 5.8 times
[12] = Selectivity index between the ED50 value for normal cells to that of transformed chicken embryo fibroblast cells at 24 hr of treatment
[13] = Selectivity index between the ED50 value for normal cells to that of transformed chicken embryo fibroblast cells at 5 hr of treatment
Mus musculus [14] = assay: Median survival of treated/ control animals (%T/C) was determined by in vivo antitumor activity against the B16 melanoma cell line at a dose of 15 mg/kg administered intraperitoneally on day 5; settings: route intraperitoneal; outline: as §1
Mus musculus [15] = assay: Median survival of treated/ control animals (%T/C) was determined by in vivo antitumor activity against the B16 melanoma cell line at a dose of 60 mg/kg administered intraperitoneally on day 5; settings: route intraperitoneal; outline: as §1
Mus musculus [16] = assay: Median survival of treated/ control animals (%T/C) was determined by in vivo antitumor activity against the B16 melanoma cell line at a dose of 75 mg/kg administered intraperitoneally on day 5; settings: route intraperitoneal; outline: as §1
Mus musculus [17] = assay: Median survival of treated/ control animals (%T/C) was determined by in vivo antitumor activity against the B16 melanoma cell line at a dose of 30 mg/kg administered intraperitoneally on day 5; settings: route intraperitoneal; outline: as §1
Mus musculus [18] = assay: Median survival of treated/ control animals (%T/C) was determined by in vivo antitumor activity against the B16 melanoma cell line at a dose of 45 mg/kg administered intraperitoneally on day 5; settings: route intraperitoneal; outline: as §1
Mus musculus [19] = assay: Median survival of treated/ control animals (%T/C) was determined by in vivo antitumor activity against the B16 melanoma cell line at a dose of 5 mg/kg administered intraperitoneally on day 5; settings: route intraperitoneal; outline: as §1

SMILES	EC50 (Gallus gallus [1]) [nM]	EC50 (Gallus gallus [2]) [µM]	EC50 (Gallus gallus [3]) [nM]	EC50 (Gallus gallus [4]) [µM]	T/C (Mus musculus [5]) [%]	T/C (Mus musculus [6]) [%]	T/C (Mus musculus [7]) [%]	T/C (Mus musculus [8]) [%]	T/C (Mus musculus [9]) [%]	Improvement [10]	Improvement [11]	Selectivity index [12]	Selectivity index [13]	T/C (Mus musculus [14]) [%]	T/C (Mus musculus [15]) [%]	T/C (Mus musculus [16]) [%]	T/C (Mus musculus [17]) [%]	T/C (Mus musculus [18]) [%]	T/C (Mus musculus [19]) [%]
COc1cccc2c1C(=O)c1c(O)c3c(c(O)c1C2=O)C[C@@](O)(C(=O)CO)C[C@@H]3O[C@H]1C[C@H](N)[C@H](O)[C@H](C)O1 [DOXORUBICIN]	180	2.5	100	0.9	68	158	90	137	111	6.8	5.8	0.56	0.36	–	–	–	–	–	–
COc1cccc2c1C(=O)c1c(O)c3c(c(O)c1C2=O)C[C@@](O)(C(=O)CO)C[C@@H]3OC1CC(NC(=O)[C@H](CCCCN)NC(=O)[C@H](CC(C)C)NC(=O)[C@H](N)C(C)C)C(O)C(C)O1 (stereo partly specified)	800	26	3000	54	–	–	–	–	–	6.8	5.8	3.8	2.1	103	113	121	97	105	105
COc1cccc2c1C(=O)c1c(O)c3c(c(O)c1C2=O)C[C@@](O)(C(=O)CO)C[C@@H]3OC1CC(NC(=O)[C@H](CCCCN)NC(=O)[C@H](CC(C)C)NC(=O)[C@@H](NC(=O)OC(C)(C)C)C(C)C)C(O)C(C)O1.Cl (stereo partly specified)	–	–	–	–	–	–	–	–	–	–	–	–	–	100	100	–	110	–	105
